Measurements: ChEMBL document CHEMBL4265871, “Novel alkylated azoles as potent antifungals” (Eur J Med Chem, 2017)
≈ marks a conversion by molar mass, not a printed value.

Test system: Candida albicans
Assay: Antifungal activity against Candida albicans ATCC 64124 incubated for 48 hrs by modified CLSI M27-A3 protocol based method
Type: functional
Conditions: ATCC 64124, 48 h

| SMILES | MIC50 |
| --- | --- |
| CCCCCCC(O)(Cn1cncn1)c1ccc(Cl)cc1Cl (configuration not stated) | 5.7 µM (≈ 1.95 µg/mL) |

Test system: Candida albicans
Assay: Antifungal activity against ITC and FLC-susceptible Candida albicans ATCC MYA-2876 incubated for 48 hrs by modified CLSI M27-A3 protocol based method
Type: functional
Conditions: ATCC MYA-2876, 48 h
In short: (§1)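 Because these Candida strains show trailing growth, MIC-2 was read, meaning 50% growth inhibition. Caspofungin and voriconazole were tested here; other controls came from earlier work.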

| SMILES | MIC50 |
| --- | --- |
| CCCCCCC(O)(Cn1cncn1)c1ccc(Cl)cc1Cl (configuration not stated) | 2.8 µM (≈ 0.958 µg/mL) |

Test system: Candida albicans
Assay: Antifungal activity against ITC and FLC-susceptible Candida albicans ATCC MYA-2310 incubated for 48 hrs by modified CLSI M27-A3 protocol based method
Type: functional
Conditions: ATCC MYA-2310, 48 h

| SMILES | MIC50 |
| --- | --- |
| CCCCCCC(O)(Cn1cncn1)c1ccc(Cl)cc1Cl (configuration not stated) | 5.7 µM (≈ 1.95 µg/mL) |

Test system: Candida albicans
Assay: Antifungal activity against ITC and FLC-resistant Candida albicans ATCC MYA-1003 incubated for 48 hrs by modified CLSI M27-A3 protocol based method
Type: functional
Conditions: ATCC MYA-1003, 48 h
In short: as §1

| SMILES | MIC50 |
| --- | --- |
| CCCCCCC(O)(Cn1cncn1)c1ccc(Cl)cc1Cl (configuration not stated) | 2.8 µM (≈ 0.958 µg/mL) |

Test system: Nakaseomyces glabratus
Assay: Antifungal activity against Candida glabrata ATCC 2001 incubated for 48 hrs by modified CLSI M27-A3 protocol based method
Type: functional
Conditions: ATCC 2001, 48 h

| SMILES | MIC50 |
| --- | --- |
| CCCCCCC(O)(Cn1cncn1)c1ccc(Cl)cc1Cl (configuration not stated) | 5.7 µM (≈ 1.95 µg/mL) |

Test system: Pichia kudriavzevii
Assay: Antifungal activity against Candida krusei ATCC 6258 incubated for 48 hrs by modified CLSI M27-A3 protocol based method
Type: functional
Conditions: ATCC 6258, 48 h, read-out: MIC100
In short: (§2)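 For C. albicans ATCC 10231, C. krusei ATCC 6258 and C. parapsilosis ATCC 22019, MIC-0 was read, meaning complete growth inhibition. For azole controls, MIC-2 (50% growth inhibition) was reported instead. Caspofungin and voriconazole were tested here; other controls came from earlier work.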

| SMILES | MIC |
| --- | --- |
| CCCCCCC(O)(Cn1cncn1)c1ccc(Cl)cc1Cl (configuration not stated) | 0.09 µM (≈ 0.0308 µg/mL) |

Test system: Candida parapsilosis
Assay: Antifungal activity against Candida parapsilosis ATCC 22019 incubated for 48 hrs by modified CLSI M27-A3 protocol based method
Type: functional
Conditions: Lodderomyces parapsilosis, ATCC 22019, 48 h; read-out: MIC100
In short: as §2

| SMILES | MIC |
| --- | --- |
| CCCCCCC(O)(Cn1cncn1)c1ccc(Cl)cc1Cl (configuration not stated) | < 0.09 µM |

Test system: Aspergillus nidulans
Assay: Antifungal activity against Aspergillus nidulans ATCC 38163 incubated for 48 hrs by CLSI M38-A2 protocol based method
Type: functional
Conditions: ATCC 38163, 48 h, read-out: MIC100

| SMILES | MIC |
| --- | --- |
| CCCCCCC(O)(Cn1cncn1)c1ccc(Cl)cc1Cl (configuration not stated) | 1.4 µM (≈ 0.479 µg/mL) |

Test system: not listed separately
Assay: Toxicity in human A549 cells assessed as reduction in cell viability incubated for 24 hrs by resazurin dye based assay
Conditions: not given
In short: (§3)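 Toxicity tested in the nucleated lines A549 and BEAS-2B to give EC50 values. Selectivity index is EC50 against the mammalian line divided by the MIC against a given fungal strain.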

| SMILES | EC50 at 24 h |
| --- | --- |
| CCCCCCC(O)(Cn1cncn1)c1ccc(Cl)cc1Cl (configuration not stated) | 20 µg/mL (≈ 58.4 µM) |

Test system: not listed separately
Assay: Toxicity in human BEAS2B cells assessed as reduction in cell viability incubated for 24 hrs by resazurin dye based assay
Conditions: BEAS-2B cells
In short: as §3

| SMILES | EC50 at 24 h |
| --- | --- |
| CCCCCCC(O)(Cn1cncn1)c1ccc(Cl)cc1Cl (configuration not stated) | 28 µg/mL (≈ 81.8 µM) |

Test system: not listed separately
Assay: Hemolytic activity in mouse erythrocytes assessed as hemolysis level at 1.95 ug/ml incubated for 1 hr at 37 degC
Type: ADME, cell-based, Erythrocyte
Conditions: read-out: Activity
In short: (§4)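 Mouse erythrocytes incubated 1 h at 37 °C with test agents over 1.95 to 125 µg/mL. Percent lysis is read for each concentration.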

| SMILES | hemolysis at 1 h, 1.95 ug/ml |
| --- | --- |
| CCCCCCC(O)(Cn1cncn1)c1ccc(Cl)cc1Cl (configuration not stated) | 0% |

Test system: not listed separately
Assay: Hemolytic activity in mouse erythrocytes assessed as hemolysis level at 3.9 ug/ml incubated for 1 hr at 37 degC
Type: ADME, cell-based, Erythrocyte
Conditions: read-out: Activity
In short: as §4

| SMILES | hemolysis at 1 h, 3.9 ug/ml |
| --- | --- |
| CCCCCCC(O)(Cn1cncn1)c1ccc(Cl)cc1Cl (configuration not stated) | 0% |

Test system: not listed separately
Assay: Hemolytic activity in mouse erythrocytes assessed as hemolysis level at 7.8 ug/ml incubated for 1 hr at 37 degC
Type: ADME, cell-based, Erythrocyte
Conditions: read-out: Activity
In short: as §4

| SMILES | hemolysis at 1 h, 7.8 ug/ml |
| --- | --- |
| CCCCCCC(O)(Cn1cncn1)c1ccc(Cl)cc1Cl (configuration not stated) | 1.6% |

Test system: not listed separately
Assay: Hemolytic activity in mouse erythrocytes assessed as hemolysis level at 31.3 ug/ml incubated for 1 hr at 37 degC
Type: ADME, cell-based, Erythrocyte
Conditions: read-out: Activity
In short: as §4

| SMILES | hemolysis at 1 h, 31.3 ug/ml |
| --- | --- |
| CCCCCCC(O)(Cn1cncn1)c1ccc(Cl)cc1Cl (configuration not stated) | 92% |

Test system: not listed separately
Assay: Selectivity index, ratio of EC50 for toxicity in human BEAS2B cells to MIC50 for antifungal activity against Candida albicans ATCC 64124
Type: cell-based
Conditions: BEAS-2B cells, read-out: Selectivity Index
In short: (§5)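 Selectivity index is the EC50 against the mammalian line (A549 or BEAS-2B) divided by the MIC against the given fungal strain.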

| SMILES | selectivity ratio |
| --- | --- |
| CCCCCCC(O)(Cn1cncn1)c1ccc(Cl)cc1Cl (configuration not stated) | 14 |

Test system: not listed separately
Assay: Selectivity index, ratio of EC50 for toxicity in human BEAS2B cells to MIC100 for antifungal activity against Candida albicans ATCC 10231
Type: cell-based
Conditions: BEAS-2B cells, read-out: Selectivity Index
In short: as §5

| SMILES | selectivity ratio |
| --- | --- |
| CCCCCCC(O)(Cn1cncn1)c1ccc(Cl)cc1Cl (configuration not stated) | 117 |

Test system: not listed separately
Assay: Selectivity index, ratio of EC50 for toxicity in human A549 cells to MIC50 for antifungal activity against Candida albicans ATCC 64124
Type: cell-based
Conditions: read-out: Selectivity Index
In short: as §5

| SMILES | selectivity ratio |
| --- | --- |
| CCCCCCC(O)(Cn1cncn1)c1ccc(Cl)cc1Cl (configuration not stated) | 10 |

Test system: not listed separately
Assay: Selectivity index, ratio of EC50 for toxicity in human A549 cells to MIC50 for antifungal activity against ITC and FLC-susceptible Candida albicans ATCC MYA-2876
Type: cell-based
Conditions: read-out: Selectivity Index
In short: as §5

| SMILES | selectivity ratio |
| --- | --- |
| CCCCCCC(O)(Cn1cncn1)c1ccc(Cl)cc1Cl (configuration not stated) | 21 |

Test system: not listed separately
Assay: Selectivity index, ratio of EC50 for toxicity in human BEAS2B cells to MIC50 for antifungal activity against ITC and FLC-susceptible Candida albicans ATCC MYA-2876
Type: cell-based
Conditions: BEAS-2B cells, read-out: Selectivity Index
In short: (§6)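 Ratio of the compound's EC50 against BEAS-2B cells to its MIC against the named C. albicans strain. […] For C. albicans strains other than ATCC 10231, trailing growth meant MIC-2 was taken, meaning 50% growth inhibition.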

| SMILES | selectivity ratio |
| --- | --- |
| CCCCCCC(O)(Cn1cncn1)c1ccc(Cl)cc1Cl (configuration not stated) | 29 |

Test system: not listed separately
Assay: Selectivity index, ratio of EC50 for toxicity in human A549 cells to MIC50 for antifungal activity against ITC and FLC-resistant Candida albicans ATCC MYA-90819
Type: cell-based
Conditions: read-out: Selectivity Index
In short: as §5

| SMILES | selectivity ratio |
| --- | --- |
| CCCCCCC(O)(Cn1cncn1)c1ccc(Cl)cc1Cl (configuration not stated) | 10 |

Test system: not listed separately
Assay: Selectivity index, ratio of EC50 for toxicity in human BEAS2B cells to MIC50 for antifungal activity against ITC and FLC-susceptible Candida albicans ATCC MYA-2310
Type: cell-based
Conditions: BEAS-2B cells, read-out: Selectivity Index
In short: as §6

| SMILES | selectivity ratio |
| --- | --- |
| CCCCCCC(O)(Cn1cncn1)c1ccc(Cl)cc1Cl (configuration not stated) | 14 |

Test system: not listed separately
Assay: Selectivity index, ratio of EC50 for toxicity in human A549 cells to MIC50 for antifungal activity against ITC and FLC-resistant Candida albicans ATCC 1237
Type: cell-based
Conditions: read-out: Selectivity Index
In short: as §5

| SMILES | selectivity ratio |
| --- | --- |
| CCCCCCC(O)(Cn1cncn1)c1ccc(Cl)cc1Cl (configuration not stated) | 10 |

Test system: not listed separately
Assay: Selectivity index, ratio of EC50 for toxicity in human BEAS2B cells to MIC50 for antifungal activity against ITC and FLC-resistant Candida albicans ATCC 1237
Type: cell-based
Conditions: BEAS-2B cells, read-out: Selectivity Index
In short: as §5

| SMILES | selectivity ratio |
| --- | --- |
| CCCCCCC(O)(Cn1cncn1)c1ccc(Cl)cc1Cl (configuration not stated) | 14 |

Test system: not listed separately
Assay: Selectivity index, ratio of EC50 for toxicity in human A549 cells to MIC50 for antifungal activity against ITC and FLC-resistant Candida albicans ATCC MYA-1003
Type: cell-based
Conditions: read-out: Selectivity Index
In short: as §5

| SMILES | selectivity ratio |
| --- | --- |
| CCCCCCC(O)(Cn1cncn1)c1ccc(Cl)cc1Cl (configuration not stated) | 21 |

Test system: not listed separately
Assay: Selectivity index, ratio of EC50 for toxicity in human BEAS2B cells to MIC50 for antifungal activity against ITC and FLC-resistant Candida albicans ATCC MYA-1003
Type: cell-based
Conditions: BEAS-2B cells, read-out: Selectivity Index
In short: as §5

| SMILES | selectivity ratio |
| --- | --- |
| CCCCCCC(O)(Cn1cncn1)c1ccc(Cl)cc1Cl (configuration not stated) | 29 |

Test system: not listed separately
Assay: Selectivity index, ratio of EC50 for toxicity in human BEAS2B cells to MIC50 for antifungal activity against Candida glabrata ATCC 2001
Type: cell-based
Conditions: BEAS-2B cells, read-out: Selectivity Index
In short: as §5

| SMILES | selectivity ratio |
| --- | --- |
| CCCCCCC(O)(Cn1cncn1)c1ccc(Cl)cc1Cl (configuration not stated) | 14 |

Test system: not listed separately
Assay: Selectivity index, ratio of […] for toxicity in human BEAS2B cells to MIC50 for antifungal activity against Aspergillus flavus ATCC MYA-3631
Type: cell-based
Conditions: BEAS-2B cells, read-out: Selectivity Index

| SMILES | selectivity ratio |
| --- | --- |
| CCCCCCC(O)(Cn1cncn1)c1ccc(Cl)cc1Cl (configuration not stated) | 7 |

Test system: not listed separately
Assay: Selectivity index, ratio of […] for toxicity in human A549 cells to MIC50 for antifungal activity against Aspergillus nidulans ATCC 38163
Type: cell-based
Conditions: read-out: Selectivity Index

| SMILES | selectivity ratio |
| --- | --- |
| CCCCCCC(O)(Cn1cncn1)c1ccc(Cl)cc1Cl (configuration not stated) | 42 |

Test system: not listed separately
Assay: in vitro
Conditions: mouse, mouse erythrocytes

| SMILES | hemolysis at 1 h, 62.5 ug/ml |
| --- | --- |
| CCCCCCC(O)(Cn1cncn1)c1ccc(Cl)cc1Cl (configuration not stated) | 98% |

Test system: not listed separately
Assay: Selectivity index, ratio of EC50 for toxicity in human A549 cells to MIC50 for antifungal activity against Candida krusei ATCC 6258
Conditions: not given

| SMILES | selectivity ratio |
| --- | --- |
| CCCCCCC(O)(Cn1cncn1)c1ccc(Cl)cc1Cl (configuration not stated) | 667 |

Test system: not listed separately
Assay: Selectivity index, ratio of EC50 for toxicity in human BEAS2B cells to MIC50 for antifungal activity against Candida krusei ATCC 6258
Conditions: BEAS-2B cells

| SMILES | selectivity ratio |
| --- | --- |
| CCCCCCC(O)(Cn1cncn1)c1ccc(Cl)cc1Cl (configuration not stated) | 933 |

Test system: not listed separately
Assay: Selectivity index, ratio of EC50 for toxicity in human A549 cells to MIC for antifungal activity against Candida parapsilosis ATCC 22019
Conditions: not given

| SMILES | selectivity ratio |
| --- | --- |
| CCCCCCC(O)(Cn1cncn1)c1ccc(Cl)cc1Cl (configuration not stated) | 667 |
